How the values were obtained:
[1] = biological target: T1, Cocaine esterase (Homo sapiens, UniProt O00748); assay: Drug metabolism assessed as recombinant human CE2-mediated compound hydrolysis by measuring rate constant at 50 uM up to 30 mins by LC-UV analysis; type: ADME; settings: 0.5 h
T1 sequence (O00748 whole entry): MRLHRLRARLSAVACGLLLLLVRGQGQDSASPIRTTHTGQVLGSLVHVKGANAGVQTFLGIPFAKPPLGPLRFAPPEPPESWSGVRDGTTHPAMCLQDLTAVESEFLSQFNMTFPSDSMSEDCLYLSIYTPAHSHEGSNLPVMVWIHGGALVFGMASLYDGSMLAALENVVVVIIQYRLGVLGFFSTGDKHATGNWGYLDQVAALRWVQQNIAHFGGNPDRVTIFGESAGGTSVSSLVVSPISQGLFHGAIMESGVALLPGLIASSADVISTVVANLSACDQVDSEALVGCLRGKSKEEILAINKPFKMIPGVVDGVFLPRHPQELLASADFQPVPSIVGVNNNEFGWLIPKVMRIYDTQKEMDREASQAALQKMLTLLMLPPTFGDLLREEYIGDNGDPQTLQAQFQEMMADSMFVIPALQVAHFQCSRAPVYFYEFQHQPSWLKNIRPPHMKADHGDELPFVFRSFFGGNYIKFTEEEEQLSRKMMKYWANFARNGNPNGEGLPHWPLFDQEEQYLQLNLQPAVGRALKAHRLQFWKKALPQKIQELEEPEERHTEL
Method in brief: (§1)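 Recombinant human carboxylesterase isoforms 1 and 2 were each incubated with the test ester. Hydrolysis was followed by HPLC-UV, tracking the disappearance of the substrate over incubation time relative to the initial amount. Chromatograms were also checked for peaks of the expected hydrolysis metabolites.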

[2] = Drug metabolism in human fibroblast cells assessed as residual substrate levels at 50 uM up to 120 mins by HPLC-UV analysis; type: ADME, cell-based; settings: read-out: Stability
[3] = Drug metabolism in human liver S9 fraction assessed as residual substrate levels at 50 uM up to 60 mins by HPLC-UV analysis; type: ADME, subcellular; settings: read-out: Stability
[4] = Drug metabolism in human liver cytosol assessed as sulfate conjugate formation at 50 uM in presence of UDPGA after 60 mins by LC-ESI-MS analysis; type: ADME, subcellular; settings: 1 h
[5] = Drug metabolism in human liver cytosol assessed as glucuronide metabolite formation at 50 uM in presence of UDPGA after 60 mins by LC-ESI-MS analysis; type: ADME, subcellular; settings: 1 h
[6] = biological target: T2, Liver carboxylesterase 1 (CE1) (Homo sapiens, UniProt P23141); assay: Drug metabolism assessed as recombinant human CE1-mediated compound hydrolysis by measuring compound half life at 50 uM up to 30 mins by LC-UV analysis; type: ADME; method in brief: as §1
T2 sequence (P23141 whole entry): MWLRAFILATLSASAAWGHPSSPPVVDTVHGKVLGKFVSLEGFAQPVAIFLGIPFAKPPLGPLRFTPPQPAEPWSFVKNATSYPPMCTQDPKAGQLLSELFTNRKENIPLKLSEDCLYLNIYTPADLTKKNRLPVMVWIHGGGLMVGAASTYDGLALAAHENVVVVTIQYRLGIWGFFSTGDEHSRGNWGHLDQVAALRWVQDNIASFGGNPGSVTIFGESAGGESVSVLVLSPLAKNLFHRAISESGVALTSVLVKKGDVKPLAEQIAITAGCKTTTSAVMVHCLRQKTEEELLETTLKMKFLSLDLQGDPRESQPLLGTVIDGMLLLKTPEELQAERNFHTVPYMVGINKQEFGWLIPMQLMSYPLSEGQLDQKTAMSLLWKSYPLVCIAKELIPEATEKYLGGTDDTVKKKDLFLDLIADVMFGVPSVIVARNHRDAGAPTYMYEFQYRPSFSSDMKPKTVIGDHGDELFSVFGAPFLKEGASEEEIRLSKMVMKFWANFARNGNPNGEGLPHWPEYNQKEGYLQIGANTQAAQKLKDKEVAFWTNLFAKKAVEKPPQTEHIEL

[7] = Drug metabolism in human plasma assessed as residual substrate levels at 100 uM up to 20 mins by HPLC-UV analysis; type: ADME, cell-free; settings: read-out: Stability
[8] = Drug metabolism in human liver microsomes assessed as glucuronide metabolite formation at 50 uM in presence of UDPGA after 60 mins by LC-ESI-MS analysis; type: ADME, microsome; settings: 1 h
[9] = Drug metabolism in human HaCaT cells assessed as residual substrate levels at 25 uM up to 240 mins by HPLC-UV analysis; type: ADME, cell-based; settings: read-out: Stability
[10] = Drug metabolism in human keratinocytes assessed as residual substrate levels at 50 uM up to 120 mins by HPLC-UV analysis; type: ADME, cell-based, Keratinocyte; settings: read-out: Stability
[11] = Drug metabolism in human liver microsomes assessed as sulfate conjugate formation at 50 uM in presence of UDPGA after 60 mins by LC-ESI-MS analysis; type: ADME, microsome; settings: 1 h
[12] = biological target: T3, Liver carboxylesterase 1 (Homo sapiens, UniProt P23141); assay: Drug metabolism assessed as recombinant human CE1-mediated compound hydrolysis by measuring rate constant at 50 uM up to 30 mins by LC-UV analysis; type: ADME; settings: 0.5 h; method in brief: as §1
T3 sequence (P23141 whole entry): T2 sequence (P23141 whole entry)

[13] = biological target: T4, Transient receptor potential cation channel subfamily V member 1 (Homo sapiens, UniProt Q8NER1); assay: Agonist activity at TRPV1 (unknown origin) expressed in human SH-SY5Y cells assessed as increase in calcium influx after 25 mins by Fluo-4 NW dye-based fluorescence assay; type: cell-based
T4 sequence (Q8NER1 whole entry): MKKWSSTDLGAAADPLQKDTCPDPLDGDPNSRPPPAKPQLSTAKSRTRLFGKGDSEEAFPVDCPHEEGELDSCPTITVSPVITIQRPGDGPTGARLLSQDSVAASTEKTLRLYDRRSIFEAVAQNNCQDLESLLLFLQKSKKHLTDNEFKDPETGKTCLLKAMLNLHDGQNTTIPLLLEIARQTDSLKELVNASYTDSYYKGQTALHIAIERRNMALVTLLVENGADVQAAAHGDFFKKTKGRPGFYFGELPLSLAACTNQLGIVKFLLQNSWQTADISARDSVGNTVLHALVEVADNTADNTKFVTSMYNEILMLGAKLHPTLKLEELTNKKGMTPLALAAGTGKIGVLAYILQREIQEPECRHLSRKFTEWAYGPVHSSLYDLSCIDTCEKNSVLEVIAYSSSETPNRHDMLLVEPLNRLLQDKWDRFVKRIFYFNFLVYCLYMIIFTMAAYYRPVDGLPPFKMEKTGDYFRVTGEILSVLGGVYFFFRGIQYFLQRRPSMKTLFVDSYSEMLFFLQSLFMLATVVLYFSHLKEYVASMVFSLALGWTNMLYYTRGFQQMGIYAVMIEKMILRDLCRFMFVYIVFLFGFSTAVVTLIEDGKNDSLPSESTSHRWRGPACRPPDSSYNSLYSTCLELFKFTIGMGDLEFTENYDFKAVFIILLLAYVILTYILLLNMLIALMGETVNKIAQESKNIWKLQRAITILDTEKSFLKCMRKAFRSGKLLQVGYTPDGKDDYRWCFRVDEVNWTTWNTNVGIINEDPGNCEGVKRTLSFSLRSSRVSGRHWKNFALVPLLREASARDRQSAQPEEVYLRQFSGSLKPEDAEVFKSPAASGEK

[14] = biological target: T4, Transient receptor potential cation channel subfamily V member 1; assay: Agonist activity at TRPV1 (unknown origin) expressed in human SH-SY5Y cells assessed as increase in calcium influx at 1 uM after 25 mins by Fluo-4 NW dye-based fluorescence assay relative to capsaicin
[15] = biological target: T5, Cocaine esterase (CE2) (Homo sapiens, UniProt O00748); assay: Drug metabolism assessed as recombinant human CE2-mediated compound hydrolysis by measuring compound half life at 50 uM up to 30 mins by LC-UV analysis; type: ADME; method in brief: as §1
T5 sequence (O00748 whole entry): T1 sequence (O00748 whole entry)

[16] = biological target: T3, Liver carboxylesterase 1; assay: Drug metabolism assessed as recombinant human CE1-mediated compound hydrolysis by measuring rate constant at 50 uM up to 60 mins by LC-UV analysis; type: ADME; settings: 1 h
[17] = biological target: T1, Cocaine esterase; assay: Drug metabolism assessed as recombinant human CE2-mediated compound hydrolysis by measuring rate constant at 50 uM up to 60 mins by LC-UV analysis; type: ADME; settings: 1 h
[18] = biological target: T5, Cocaine esterase (CE2); assay: Drug metabolism assessed as recombinant human CE2-mediated compound hydrolysis by measuring compound half life at 50 uM up to 60 mins by LC-UV analysis; type: ADME
[19] = biological target: T2, Liver carboxylesterase 1 (CE1); assay: Drug metabolism assessed as recombinant human CE1-mediated compound hydrolysis by measuring compound intrinsic clearance at 50 uM up to 60 mins by LC-UV analysis; type: ADME
[20] = biological target: T2, Liver carboxylesterase 1 (CE1); assay: Drug metabolism assessed as recombinant human CE1-mediated compound hydrolysis by measuring compound half life at 50 uM up to 60 mins by LC-UV analysis; type: ADME
[21] = biological target: T4, Transient receptor potential cation channel subfamily V member 1; assay: Antagonist activity at TRPV1 (unknown origin) expressed in human SH-SY5Y cells assessed as inhibition of capsaicin-induced calcium increase after 25 mins by Fluo-4 NW dye-based fluorescence assay; type: cell-based
[22] = biological target: T4, Transient receptor potential cation channel subfamily V member 1; assay: Antagonist activity at TRPV1 (unknown origin) expressed in human SH-SY5Y cells assessed as inhibition of capsaicin-induced calcium influx at 1 uM after 25 mins by Fluo-4 NW dye-based fluorescence assay relative to capsaicin; type: cell-based
[23] = system: Mus musculus; assay: Toxicity in C57BL/6 mouse assessed as change in body temperature at 3 mg/kg, iv after 120 mins; type: organism-based; settings: in vivo, 2 h

| SMILES | remaining at 2 h, 50 µM [2] [%] | remaining at 1 h, 50 µM [3] [%] | Drug metabolism [4] | Drug metabolism [5] | remaining at 20 min, 100 µM [7] [%] | Drug metabolism [8] | remaining at 4 h, 25 µM [9] [%] | remaining at 2 h, 50 µM [10] [%] | Drug metabolism [11] | EC50 [13] [nM] | Activity [14] [%] | K [16] [min⁻¹] | K [17] [min⁻¹] | half-life at 50 µM [18] [min] | microsomal CLint at 50 µM [19] [µL/min/mg] | half-life at 50 µM [20] [min] | other results |
| --- | --- | --- | --- | --- | --- | --- | --- | --- | --- | --- | --- | --- | --- | --- | --- | --- | --- |
| CCCCCCCCCCCC(=O)OCC(=O)NCc1ccc(O)c(OC)c1 | 19.5 | 0 | Metabolite_Notdetected | Metabolite_Notdetected | 89.6 | Metabolite_Notdetected | 84.5 | 22.2 | Metabolite_Notdetected | 370 | 65.1 | – | – | – | – | – | K [1]: 0.0376 min⁻¹; half-life at 50 µM [6]: 14.9 min; K [12]: 0.0465 min⁻¹; half-life at 50 µM [15]: 18.6 min |
| CC(C)=CCC/C(C)=C/CC/C(C)=C/CC/C=C(\C)CC/C=C(\C)CCC(=O)OCC(=O)NCc1ccc(O)c(O)c1 | 59.6 | 70.9 | Metabolite_Notdetected | Metabolite_Notdetected | 105 | Metabolite_Notdetected | 97.9 | 70.2 | Metabolite_Notdetected | 40 | 78.4 | 0.0608 | 0.0497 | 14 | 56 | 11.4 | – |
| COc1cc(CNC(=O)COC(=O)/C=C(\C)CCC=C(C)C)c(I)cc1O | 100 | 50.1 | Metabolite_Notdetected | Metabolite_Notdetected | 100 | Metabolite_Notdetected | 99.5 | 104 | Metabolite_Notdetected | – | – | 0.0129 | 0.0877 | 7.9 | 13 | 53.8 | IC50 [21]: 90 nM; inhibition [22]: 90.1% |
| CC(C)(C)c1ccc(NC(=O)N2CCN(c3ncccc3Cl)CC2)cc1 | – | – | – | – | – | – | – | – | – | – | – | – | – | – | – | – | Activity [23]: Toxic |
